Bioassay records (PubChem BioAssay)
An excerpt weighted towards active compounds, which were near 2.1% of everything screened.
EBI2 block – EBI2 receptor antagonists, beta-arrestin recruitment, primary screen, cell-based, luminescence, 7a,25-OHC stimulation, uHTS | G-protein coupled receptor 183 (Homo sapiens), P32249 | actives 0.81% (n = 360,000) | inhibition, % at 5 µM | 7a,25-OHC stimulated; in the data active means inhibition above about 38%;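 further: enzyme fragment complementation signal reports receptor beta-arrestin coupling in cells; 0% = agonist plus DMSO wells and 100% = wells without agonist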
CCR6 antagonist – CCR6 receptor antagonists, primary screen, cell-based, CHO-K1, luminescence, beta-arrestin, uHTS; C-C chemokine receptor type 6 (Homo sapiens), P51684; inhibition, % at 20 µM; actives 0.49% (n = 340,000); CHO-K1 CCR6 PathHunter beta-arrestin, CCL20-stimulated; AID 493098, 2011;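 active means compounds whose inhibition of the agonist-driven luminescence signal at 20 µM reaches about 50%, limit read from the data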;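 further: cells stimulated with CCL20 at 14 nM final; plate controls were DMSO with CCL20 for no effect and DMSO without agonist for full effect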
m5-HT2A agonist – mouse Htr2a agonists via beta-arrestin recruitment, primary screen, cell-based, luminescence | 5-hydroxytryptamine receptor 2A (Mus musculus), P35363 | activation, % at 7.6 µM | actives 0.66% (n = 360,000) | CHO-K1 mHTR2A beta-arrestin complementation; percent of 30 µM serotonin response;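 active means activation above a run cutoff, the mean activation of all tested compounds plus 3 SD, cut at about 14% in these data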;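 further: 0% = plate median of compound wells and 100% = 30 µM serotonin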
Target sequence (P35363 whole entry, looked up): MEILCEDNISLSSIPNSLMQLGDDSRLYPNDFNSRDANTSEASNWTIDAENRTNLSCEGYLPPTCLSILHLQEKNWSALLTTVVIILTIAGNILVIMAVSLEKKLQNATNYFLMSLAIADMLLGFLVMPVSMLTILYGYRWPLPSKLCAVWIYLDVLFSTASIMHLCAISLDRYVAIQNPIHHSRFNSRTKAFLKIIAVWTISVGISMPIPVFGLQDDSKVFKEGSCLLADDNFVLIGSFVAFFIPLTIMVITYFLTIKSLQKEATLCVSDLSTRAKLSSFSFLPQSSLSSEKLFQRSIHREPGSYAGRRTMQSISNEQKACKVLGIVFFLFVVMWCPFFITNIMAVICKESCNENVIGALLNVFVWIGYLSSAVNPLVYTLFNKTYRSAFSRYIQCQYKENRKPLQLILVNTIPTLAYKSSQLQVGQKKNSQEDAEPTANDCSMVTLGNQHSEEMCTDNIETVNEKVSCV
CXCR6 inh – CXCR6 receptor inhibitors, primary screen, cell-based, beta-arrestin, luminescence, CHO-K1 PathHunter, 1536-well; inhibition, % at 20 µM; actives 0.36% (n = 360,000); in the data active means inhibition above about 34%, passing the limit was not always enough;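 further: antagonist mode with CXCL16 agonist at 10 nM final; 0% = 10 nM CXCL16 with DMSO and 100% = unstimulated wells without agonist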
APJ antag – antagonists of human apelin receptor APJ, primary screen, CHO-K1 cells, beta-arrestin complementation, luminescence. actives 0.32% (n = 330,000). P35414. inhibition, % at 20 µM. AID 2521, 2010;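 active means inhibition above about 40% at 20 µM, limit read from the data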;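 further: cells challenged with 10 nM apelin-13 agonist together with compound; plate controls were apelin-13 plus DMSO wells for no effect and DMSO wells lacking apelin-13 for full effect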
APJ agonist – agonists of human apelin receptor APJ, primary screen, CHO-K1 cells, PathHunter beta-arrestin, luminescence; P35414; 0% DMSO wells, 100% apelin; actives 0.11% (n = 330,000); activation, % at 20 µM;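 active means activation more than six SD over the plate average, tested at 20 µM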;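 further: 0% = DMSO alone and 100% = apelin-13 at 10 nM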
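Material: CHO-K1 APJ beta-arrestin complementation cell line; Input: cell density 1000 per well; Incubation: compound stimulation 90 min at 25 °C, detection 60 min; Signal: luminescence from split beta-galactosidase complementation, Galacton Star/Emerald II substrate; Controls: DMSO-only wells as negative, 10 nM Apelin-13 as positive control.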
EBI2 conf – EBI2 antagonist hit retest, beta-arrestin, confirmation, cell-based, single concentration, luminescence, 7a,25-OHC stimulation | shares compounds with EBI2 block | 7a,25-OHC antagonism | inhibition, % at 5 µM | actives 29% (n = 2,400) | AID 651997, 2013;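 active means inhibition of at least 50%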
EBI2 ag – EBI2 agonist activity of antagonist hits, confirmation, counter-screen for EBI2 antagonist project, cell-based, single concentration, agonist mode, luminescence; AID 652000, 2013; activation, % at 5 µM; EBI2-expressing cells, 60 min; 0% vehicle, 100% 7α,25-dihydroxycholesterol control; 2,400 tested, under 10 active; shares compounds with EBI2 block;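 active means activation of at least 50%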
bGal counter – E. coli beta-galactosidase enzyme inhibition, confirmation, counter-screen for EBI2 antagonist project, biochemical, luminescence, single concentration; inhibition, % at 5 µM; shares compounds with EBI2 block; actives 1% (n = 2,400); AID 652176, 2013; purified beta-galactosidase, luminescent Galacton Star, 15 min;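 active means replicate-average signal at least 3 plate SD below neutral wells, shown as high inhibition, flagging enzyme-inhibiting false positives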;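 further: 0% = DMSO wells with enzyme and 100% = wells lacking enzyme; higher means stronger loss of beta-gal luminescence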
* marks the source's active call; other numbers are inactive results; / = no result given.

SMILES | EBI2 block | CCR6 antagonist | m5-HT2A agonist | CXCR6 inh | APJ antag | APJ agonist | EBI2 conf | EBI2 ag | bGal counter
COc1cccc(C(c2nnnn2C2CCCCC2)N2CCN(C/C=C/c3ccccc3)CC2)c1OC (configuration not stated) | 12 | / | -6 | 14 | / | / | / | / | /
Cc1ccc(C(=O)COC(=O)c2ccc3c(c2)C(=O)N(c2cccc4ncccc24)C3=O)cc1C | 48* | 11 | -1 | 4 | 0 | 2 | 1 | -2 | -9
O=C(CNC(=O)c1ccc(S(=O)(=O)N2CCCC2)cc1)N/N=C/c1c(Cl)cccc1Cl | 11 | 12 | -3 | -14 | -10 | 1 | / | / | /
COCCCn1c(Cc2csc(Nc3ccc(F)cc3)n2)nnc1SCC(N)=O | -2 | -1 | 0 | -1 | -4 | 4 | / | / | /
CCOC(=O)N1CCN(C(=O)c2cc(-c3ccc(F)cc3)[nH]c2C)CC1 | 89* | 2 | 0 | 3 | -1 | -2 | 86* | -1 | -12
COc1cccc(OC)c1C(=O)N1CCN(C(=O)c2ccc(-c3ccccc3)cc2)CC1 | 78* | 7 | -6 | 2 | -3 | 0 | 23 | 0 | -14
COc1cc(OC)c(C(=O)NNC(=S)NC2CCCCC2)cc1OC | -10 | 7 | 0 | 2 | 6 | 1 | / | / | /
COc1ccc(OCC(=O)N2CCN(c3cccc(Cl)c3)CC2)cc1 | 86* | 8 | -5 | 4 | 0 | 2 | 71* | -1 | -14
Cc1ccc(CNCC(O)(c2ccccc2)c2ccc(Cl)cc2)cc1 (configuration not stated) | 4 | 15 | 2 | 5 | / | / | / | / | /
O=C(Nc1ccccc1C(=O)Nc1ccc2c(c1)OCO2)c1ccco1 | -18 | -15 | -16 | 1 | -11 | -1 | / | / | /
CCOC(=O)C1=CCN(S(=O)(=O)c2ccccc2F)C1c1cccc(Br)c1 (configuration not stated) | 5 | / | -3 | 0 | / | / | / | / | /
O=C(N/N=C/c1cc(Br)cc(Br)c1O)c1ccncc1 | / | -9 | / | / | -42 | 1 | / | / | /
CCOc1ccc(CCNC(=O)c2cccc(NC3=NC4CS(=O)(=O)CC4S3)c2)cc1OCC (configuration not stated) | -8 | 2 | -2 | -2 | -23 | -2 | / | / | /
COc1cc(F)cc(C2=CC(=O)C[C@H](c3ccc(F)cc3)C2)c1 | 52* | 19 | -6 | -1 | 14 | -4 | 40 | -2 | -8
O=c1[nH]c(CN2CCN(S(=O)(=O)c3cccs3)CC2)nc2c(Br)cc(Br)cc12 | 54* | 16 | 3 | 8 | -18 | 3 | 22 | 0 | 5
COc1ccccc1C1(CC(=O)N2CCCCC2)CCOC(C(C)C)C1 (configuration not stated) | 9 | 22 | 1 | 9 | -32 | -6 | / | / | /
COc1ccc2nc(C)cc(N/N=C/c3ccccc3)c2c1 | 1 | 26 | -12 | 4 | -10 | 21 | / | / | /
COc1ccc(S(=O)(=O)Cc2ccc(C(=O)NCc3ccc(C)cc3)o2)cc1 | 8 | 0 | -8 | 2 | 13 | -5 | / | / | /
CC(C)(C)NC(=O)C1CCN(C(=O)c2ccc(-c3ccccc3)cc2)CC1 | 48* | 11 | -7 | -7 | 4 | -3 | 47 | 0 | -16
O=C(COc1ccccc1)N1CCN(c2nnc(-c3ccccc3)c3ccccc23)CC1 | 71* | -4 | -3 | -2 | -15 | -3 | 47 | 0 | -12
S=C(N/N=C/c1ccccc1Cl)Nc1ccccc1 | 43* | 32 | 4 | 12 | 33 | -3 | 37 | 1 | 4
Cc1cccc(NC(=O)CN2C(=O)N/C(=C/c3ccc(C)o3)C2=O)c1 | -5 | 17 | 0 | -5 | / | / | / | / | /
O=C(NCCc1ccccc1)c1ccccc1F | -4 | 19 | 7 | 4 | 1 | -2 | / | / | /
c1ccc(NCc2nnc3n2CCCCC3)cc1 | 5 | 8 | 1 | -10 | 10 | -5 | / | / | /
O=C1NC[C@H](Cc2ccc(O)cc2)N(CCc2cc(C(F)(F)F)cc(C(F)(F)F)c2)C1=O | 5 | / | 3 | 0 | / | / | / | / | /
SMILES | EBI2 block | CCR6 antagonist | m5-HT2A agonist | CXCR6 inh | APJ antag | APJ agonist | EBI2 conf | EBI2 ag | bGal counter
C=CCN1C(=O)CN=C1Nc1ccccc1 | -5 | 12 | 3 | -6 | 0 | 0 | / | / | /
CCN(C(=O)c1cc2cc3ccc(C)cc3nc2o1)c1ccc(OC)cc1 | 42* | 28 | -9 | 27 | 3 | -4 | 51* | 1 | 4
COc1cccc2cc(C(=O)N3CCN(c4ccc(C)cc4C)CC3)c(=O)oc12 | 47* | -14 | -2 | 0 | 14 | 3 | 33 | 1 | 8
O=C(CC1(O)C(=O)N(Cc2cccc3ccccc23)c2ccccc21)c1cccnc1 (configuration not stated) | 3 | 5 | -6 | 2 | 6 | -1 | / | / | /
O=C1C=C(c2ccc(Oc3ccccc3)cc2)C[C@@H](c2ccc(Cl)cc2)C1 | 14 | 14 | 0 | 1 | 8 | -1 | / | / | /
COc1ccc(-c2cc3nc(-c4ccccc4)cc(N4CCC(O)CC4)n3n2)cc1 | 64* | -12 | 1 | -9 | -3 | 6 | 56* | 0 | -23
CCOc1ccc(NC(=S)N(CCc2c(C)[nH]c3ccc(C)cc23)Cc2ccco2)cc1 | 40* | 7 | 6 | 7 | 8 | -4 | 29 | 0 | 3
O=C(c1ccc(Br)cc1)c1cc(-c2ccccn2)c(N2CCOCC2)s1 | 37* | 27 | 2 | 3 | 13 | -3 | 39 | -2 | -16
CCOC(=O)N1CCN(C(=O)c2cc3cc(Cl)ccc3[nH]2)CC1 | 93* | -2 | -6 | -3 | -3 | -1 | 73* | 1 | 4
COc1nc(Cl)cn(-c2ccc(C)cc2)c1=O | -3 | 7 | 0 | -4 | -13 | -2 | / | / | /
COc1ccc(Cc2nnc(NC(=O)c3ccc(OC(C)=O)cc3)s2)cc1OC | 7 | 0 | 1 | -2 | -1 | -1 | / | / | /
